Measured values as given in ChEMBL document CHEMBL5120908, “Diterpenoid Constituents of Psiadia punctulata and Evaluation of Their Antimicrobial Activity” (2022).
Values after ≈ are worked out from the molar mass of the structure shown. Values belong to the compound of their own block, whether it stands above or below them. Active and inactive are the calls of the source. The rule behind the calls is not given here.

Key:
Staphylococcus aureus [1] = assay: Antibacterial activity against Staphylococcus aureus ATCC 23235 incubated for 48 hrs by spectrophotometric analysis; assay type: functional
Streptococcus mutans [2] = assay: Antibacterial activity against Streptococcus mutans ATCC 25175 incubated for 48 hrs by spectrophotometric analysis; assay type: functional
Treponema denticola [3] = assay: Antibacterial activity against Treponema denticola ATCC 35405 incubated for 48 hrs by spectrophotometric analysis; assay type: functional
Outline: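 Broth microdilution MIC: fractions tested at 20–200 μg/mL and pure compounds at 10–200 μg/mL, each with 0.5 × 10^5 CFU/mL inoculum. S. aureus and S. mutans grew aerobically in BHI at 37 °C for 24 h. T. denticola grew anaerobically in BHI at 37 °C for 48 h. Read by A600. MIC is the lowest concentration inhibiting visible growth. Blank and DMSO vehicle controls were included; triplicate.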

Streptococcus mutans [4] = assay: Antibacterial activity against Streptococcus mutans ATCC 25175 assessed as inhibition of efflux pump by measuring […] in accumulation of ethidium bromide at 0.6 ug/ml and measured after 60 mins by fluorescence assay; assay type: functional, organism-based; conditions: dose 0.6 µg/ml
Outline: (§1)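 EtBr accumulation in S. mutans grown overnight in BHI at 37 °C. Cells were washed twice and resuspended in PBS at OD600 0.6 with 0.4% glucose and 2 μg/mL EtBr (final). Psiadin was tested at 25 and 50 μg/mL, chlorhexidine at 0.6 μg/mL, and psiadin combined with chlorhexidine. DMSO and MeOH (0.5% each) served as negative controls. Fluorescence (ex 525/em 605 nm) was read every 60 s for 60 min at 37 °C.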

Staphylococcus aureus [5] = assay: Antibacterial activity against Staphylococcus aureus ATCC 23235 incubated for 48 hrs by checkerboard assay; assay type: functional
Outline: (§2)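 Checkerboard: psiadin at 0, 25, 50, 100, 200 μg/mL crossed with chlorhexidine at 5, 2.5, 1.25, 0.6, 0.3, 0 μg/mL. Broth microdilution MIC was read as the lowest concentration with no visible growth (A600). L. plantarum grew in MRS and T. denticola in BHI, both anaerobic at 37 °C. S. aureus and S. mutans grew in aerobic BHI at 37 °C. FIC index calculated from combination versus single-agent MICs.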

Streptococcus mutans [6] = assay: Antibacterial activity against Streptococcus mutans ATCC 25175 incubated for 48 hrs by checkerboard assay; assay type: functional; outline: as §2
[7] = tested on: Lactiplantibacillus plantarum; assay: Antibacterial activity against Lactobacillus plantarum ATCC 8014 incubated for 48 hrs by checkerboard assay; assay type: functional; outline: as §2
Treponema denticola [8] = assay: Antibacterial activity against Treponema denticola ATCC 35405 incubated for 48 hrs by checkerboard assay; assay type: functional; outline: as §2
Staphylococcus aureus [9] = assay: Potentiation of antimicrobial activity against Staphylococcus aureus ATCC 23235 assessed as chlorhexidine MIC at 25 ug/ml incubated for 48 hrs by checkerboard assay; assay type: functional; conditions: dose 25 µg/ml; outline: as §2
Streptococcus mutans [10] = assay: Potentiation of antimicrobial activity against Streptococcus mutans ATCC 25175 assessed as chlorhexidine MIC at 25 ug/ml incubated for 48 hrs by checkerboard assay; assay type: functional; conditions: dose 25 µg/ml; outline: as §2
[11] = tested on: Lactiplantibacillus plantarum; assay: Potentiation of antimicrobial activity against Lactobacillus plantarum ATCC 8014 assessed as chlorhexidine MIC at 25 ug/ml incubated for 48 hrs by checkerboard assay; assay type: functional; conditions: dose 25 µg/ml; outline: as §2
Treponema denticola [12] = assay: Potentiation of antimicrobial activity against Treponema denticola ATCC 35405 assessed as chlorhexidine MIC at 25 ug/ml incubated for 48 hrs by checkerboard assay; assay type: functional; conditions: dose 25 µg/ml; outline: as §2
Staphylococcus aureus [13] = assay: Potentiation of antimicrobial activity against Staphylococcus aureus ATCC 23235 assessed as chlorhexidine MIC at 50 ug/ml incubated for 48 hrs by checkerboard assay; assay type: functional; conditions: dose 50 µg/ml; outline: as §2
Streptococcus mutans [14] = assay: Potentiation of antimicrobial activity against Streptococcus mutans ATCC 25175 assessed as chlorhexidine MIC at 50 ug/ml incubated for 48 hrs by checkerboard assay; assay type: functional; conditions: dose 50 µg/ml; outline: as §2
[15] = tested on: Lactiplantibacillus plantarum; assay: Potentiation of antimicrobial activity against Lactobacillus plantarum ATCC 8014 assessed as chlorhexidine MIC at 50 ug/ml incubated for 48 hrs by checkerboard assay; assay type: functional; conditions: dose 50 µg/ml; outline: as §2
Treponema denticola [16] = assay: Potentiation of antimicrobial activity against Treponema denticola ATCC 35405 assessed as chlorhexidine MIC at 50 ug/ml incubated for 48 hrs by checkerboard assay; assay type: functional; conditions: dose 50 µg/ml; outline: as §2
Staphylococcus aureus [17] = assay: Potentiation of antimicrobial activity against Staphylococcus aureus ATCC 23235 assessed as chlorhexidine MIC at 100 ug/ml incubated for 48 hrs by checkerboard assay; assay type: functional; conditions: dose 100 µg/ml; outline: as §2
Streptococcus mutans [18] = assay: Potentiation of antimicrobial activity against Streptococcus mutans ATCC 25175 assessed as chlorhexidine MIC at 100 ug/ml incubated for 48 hrs by checkerboard assay; assay type: functional; conditions: dose 100 µg/ml; outline: as §2
[19] = tested on: Lactiplantibacillus plantarum; assay: Potentiation of antimicrobial activity against Lactobacillus plantarum ATCC 8014 assessed as chlorhexidine MIC at 100 ug/ml incubated for 48 hrs by checkerboard assay; assay type: functional; conditions: dose 100 µg/ml; outline: as §2
Treponema denticola [20] = assay: Potentiation of antimicrobial activity against Treponema denticola ATCC 35405 assessed as chlorhexidine MIC at 100 ug/ml incubated for 48 hrs by checkerboard assay; assay type: functional; conditions: dose 100 µg/ml; outline: as §2
Staphylococcus aureus [21] = assay: Potentiation of antimicrobial activity against Staphylococcus aureus ATCC 23235 assessed as chlorhexidine MIC at 200 ug/ml incubated for 48 hrs by checkerboard assay; assay type: functional; conditions: dose 200 µg/ml; outline: as §2
Streptococcus mutans [22] = assay: Potentiation of antimicrobial activity against Streptococcus mutans ATCC 25175 assessed as chlorhexidine MIC at 200 ug/ml incubated for 48 hrs by checkerboard assay; assay type: functional; conditions: dose 200 µg/ml; outline: as §2
[23] = tested on: Lactiplantibacillus plantarum; assay: Potentiation of antimicrobial activity against Lactobacillus plantarum ATCC 8014 assessed as chlorhexidine MIC at 200 ug/ml incubated for 48 hrs by checkerboard assay; assay type: functional; conditions: dose 200 µg/ml; outline: as §2
Treponema denticola [24] = assay: Potentiation of antimicrobial activity against Treponema denticola ATCC 35405 assessed as chlorhexidine MIC at 200 ug/ml incubated for 48 hrs by checkerboard assay; assay type: functional; conditions: dose 200 µg/ml; outline: as §2
Staphylococcus aureus [25] = assay: Synergistic antimicrobial activity against Staphylococcus aureus ATCC 23235 assessed as fractional inhibitory concentration at 50 ug/ml incubated for 48 hrs in presence of chlorhexidine by checkerboard assay; assay type: functional; conditions: dose 50 µg/ml; outline: as §2
Staphylococcus aureus [26] = assay: Synergistic antimicrobial activity against Staphylococcus aureus ATCC 23235 assessed as fractional inhibitory concentration at 25 ug/ml incubated for 48 hrs in presence of chlorhexidine by checkerboard assay; assay type: functional; conditions: dose 25 µg/ml; outline: as §2
Streptococcus mutans [27] = assay: Antibacterial activity against Streptococcus mutans ATCC 25175 assessed as inhibition of efflux pump by measuring increase in accumulation of ethidium bromide at 25 to 50 ug/ml and measured after 60 mins by fluorescence assay; assay type: functional, organism-based; conditions: dose 25-50 µg/ml, DDE = dose-dependent effect; outline: as §1
Streptococcus mutans [28] = assay: Antibacterial activity against Streptococcus mutans ATCC 25175 assessed as inhibition of efflux pump by measuring increase in accumulation of ethidium bromide at 50 ug/ml and measured after 60 mins in presence of chlorhexidine by fluorescence assay; assay type: functional, organism-based; conditions: dose 50.0 µg/ml; outline: as §1
Streptococcus mutans [29] = assay: Synergistic antimicrobial activity against Streptococcus mutans ATCC 25175 assessed as fractional inhibitory concentration incubated for 48 hrs in presence of chlorhexidine by checkerboard assay; assay type: functional; conditions: time 24 hrs; in the assay text read “24 hrs” for “48 hrs”; outline: as §2
Streptococcus mutans [30] = assay: Antibiofilm activity against Streptococcus mutans ATCC 25175 at 50 to 100 ug/ml measured after 24 hrs by crystal violet staining method; conditions: dose 50-100 µg/ml

MIC (Staphylococcus aureus [1]): > 250 µg/mL | MIC (Streptococcus mutans [2]): 180 µg/mL (≈ 523 µM) | MIC (Treponema denticola [3]): 200 µg/mL (≈ 581 µM)
Structure (SMILES): COc1c(OC)c(O)c2c(=O)cc(-c3ccc(O)cc3)oc2c1OC [XANTHOMICROL]

MIC (Staphylococcus aureus [5]): 2.5 µg/mL | MIC (Streptococcus mutans [6]): 1.25 µg/mL | MIC (Treponema denticola [8]): 2.2 µg/mL
Structure (SMILES): N=C(NCCCCCCNC(=N)NC(=N)Nc1ccc(Cl)cc1)NC(=N)Nc1ccc(Cl)cc1 [CHLORHEXIDINE]
Activity (Streptococcus mutans [4]): Active | MIC [7]: 10 µg/mL

MIC (Staphylococcus aureus [1]): 125 µg/mL (≈ 393 µM) | MIC (Streptococcus mutans [2]): 140 µg/mL (≈ 440 µM) | MIC (Treponema denticola [3]): 100 µg/mL (≈ 314 µM) | MIC (Staphylococcus aureus [9]): 1.25 µg/mL | MIC (Streptococcus mutans [10]): 1.25 µg/mL | MIC (Treponema denticola [12]): 2.5 µg/mL | MIC (Staphylococcus aureus [13]): 1.25 µg/mL | MIC (Streptococcus mutans [14]): 0.6 µg/mL | MIC (Treponema denticola [16]): 2.5 µg/mL | MIC (Staphylococcus aureus [17]): 0.6 µg/mL | MIC (Streptococcus mutans [18]): 0.6 µg/mL | MIC (Treponema denticola [20]): 2.5 µg/mL | MIC (Staphylococcus aureus [21]): 0.3 µg/mL | MIC (Streptococcus mutans [22]): 0.3 µg/mL | MIC (Treponema denticola [24]): 1.25 µg/mL
Structure (SMILES): C=C1C[C@]23CC[C@@H]4C(CO)(CO)CC(=O)C[C@@]4(C)[C@@H]2CC[C@H]1C3
MIC [11]: 10 µg/mL | MIC [15]: 10 µg/mL | MIC [19]: 10 µg/mL | MIC [23]: 2.5 µg/mL | FIC (Staphylococcus aureus [25]): 0.9 | FIC (Staphylococcus aureus [26]): 0.7 | Activity (Streptococcus mutans [27]): Dde | Activity (Streptococcus mutans [28]): Active | FIC (Streptococcus mutans [29]): 0.85 | Activity (Streptococcus mutans [30]): Active
